This note sets out measurements from ChEMBL document CHEMBL4613238, “Synthesis and biological activity of thieno[3,2-d]pyrimidines as potent JAK3 inhibitors for the treatment of idiopathic pulmonary fibrosis” (Bioorg Med Chem, 2020).

The source made the active and inactive calls. The calls are words filed in the database; no cut-off is given here. Some results are limits rather than exact numbers.

Assay [1] has as its system Mus musculus. Nature of the assay: Antifibrotic activity against bleomycin-induced pulmonary fibrosis C57BL/6J mouse model assessed as reduction in oxidative stress by measuring reduction in MDA level in plasma at 120 mg/kg, po administered via gavage qd for 14 days at 3 days post bleomycin challenge. Type of assay: functional, organism-based. An outline of the steps: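 After 33 μg intratracheal bleomycin, female C57BL/6J mice were gavaged once daily for 14 days from day 3 (vehicle saline, 1.4% DMSO; n=8). MDA was measured in heparinized plasma with a kit by absorbance at 532 nm; mean ± SEM.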

Assay [2] relates to Mus musculus. The experiment in a line: Antifibrotic activity against bleomycin-induced pulmonary fibrosis C57BL/6J mouse model assessed as reduction in lung coefficient at 120 mg/kg, po administered via gavage qd for 14 days at 3 days post bleomycin challenge. Type of assay: functional, organism-based. In a few lines:
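Bleomycin was given intratracheally (33 μg) to female C57BL/6J mice, 5‒6 weeks old. Daily oral gavage followed for 14 days from day 3, with 1.4% DMSO saline vehicle; n=8 per group. Fresh lungs were weighed and lung index was calculated as lung weight/body weight × 100.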

The test system of assay [3] is Mus musculus. The experiment in a line: Antifibrotic activity against bleomycin-induced pulmonary fibrosis C57BL/6J mouse model assessed as reduction in IL6 expression in plasma at 120 mg/kg, po administered via gavage qd for 14 days at 3 days post bleomycin challenge by FACSCalibur flow cytometry. The class given is functional, organism-based. In a few lines: (§1)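 Female C57BL/6J mice (5‒6 weeks, 20‒25 g) were given 33 μg bleomycin intratracheally in saline under isoflurane. From day 3 they received oral gavage once daily for 14 days, with saline containing 1.4% DMSO as vehicle; n=8 per group. Vena cava blood was heparinized and spun at 3000 rpm for 10 min, and plasma was stored at −20 °C. IL-6, IL-17A and TNF-α were measured by flow cytometry; mean ± SEM.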
For orientation: Flow cytometry measures light scatter and fluorescence of single cells or particles in a stream.

Assay [4] deals with Mus musculus. Nature of the assay: Antifibrotic activity against bleomycin-induced pulmonary fibrosis C57BL/6J mouse model assessed as reduction in TNF-alpha expression in plasma at 120 mg/kg, po administered via gavage qd for 14 days at 3 days post bleomycin challenge by FACSCalibur flow cytometry. The class given is functional, organism-based. In a few lines:
as §1

Assay [5] relates to Mus musculus. The experiment in a line: Antifibrotic activity against bleomycin-induced pulmonary fibrosis C57BL/6J mouse model assessed as reduction in IL17A expression in plasma at 120 mg/kg, po administered via gavage qd for 14 days at 3 days post bleomycin challenge by FACSCalibur flow cytometry. Type of assay: functional, organism-based. An outline of the steps:
as §1

The test system of assay [6] is Mus musculus. The experiment in a line: Antifibrotic activity against bleomycin-induced pulmonary fibrosis C57BL/6J mouse model assessed as reduction in alveolar septal swelling at 120 mg/kg, po administered via gavage qd for 14 days at 3 days post bleomycin challenge by hematoxylin and eosin staining based light microscopic analysis. Type of assay: functional, organism-based. An outline of the steps: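 Intratracheal bleomycin (33 μg) was given to female C57BL/6J mice. Oral gavage started 3 days later and continued once daily for 14 days, with 1.4% DMSO saline as vehicle; n=8. Lungs were formalin-fixed for 24 h and paraffin-embedded. 5 μm sections were H&E-stained and examined by light microscopy at 200×.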

A short description of assay [7]: Cytotoxicity against human NHBE cells assessed as reduction in cell viability by CCK8 assay. The class given is cell-based. In a few lines: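 Human bronchial epithelial (HBE) cells were tested for growth inhibition by CCK-8 assay. IC50 values are means of three separate experiments.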
For orientation: Tetrazolium dyes change colour on reduction, which living cells bring about.

In assay [8] the target is T1, Tyrosine-protein kinase BTK (Homo sapiens, UniProt Q06187). The experiment in a line: Inhibition of BTK (unknown origin) by ADP-Glo kinase assay. In a few lines: (§2)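 ADP-Glo luminescent assay run at compound concentrations of 0.1, 1, 10, 100 and 1000 nM. The kinase reaction ran in 1× kinase buffer for 60 min at room temperature. ADP-Glo reagent was then added to stop the reaction and deplete ATP (40 min, RT), followed by detection reagent (30 min, RT) and a luminescence read. IC50s came from curve fitting; means of three experiments.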
T1 sequence (Q06187 whole entry): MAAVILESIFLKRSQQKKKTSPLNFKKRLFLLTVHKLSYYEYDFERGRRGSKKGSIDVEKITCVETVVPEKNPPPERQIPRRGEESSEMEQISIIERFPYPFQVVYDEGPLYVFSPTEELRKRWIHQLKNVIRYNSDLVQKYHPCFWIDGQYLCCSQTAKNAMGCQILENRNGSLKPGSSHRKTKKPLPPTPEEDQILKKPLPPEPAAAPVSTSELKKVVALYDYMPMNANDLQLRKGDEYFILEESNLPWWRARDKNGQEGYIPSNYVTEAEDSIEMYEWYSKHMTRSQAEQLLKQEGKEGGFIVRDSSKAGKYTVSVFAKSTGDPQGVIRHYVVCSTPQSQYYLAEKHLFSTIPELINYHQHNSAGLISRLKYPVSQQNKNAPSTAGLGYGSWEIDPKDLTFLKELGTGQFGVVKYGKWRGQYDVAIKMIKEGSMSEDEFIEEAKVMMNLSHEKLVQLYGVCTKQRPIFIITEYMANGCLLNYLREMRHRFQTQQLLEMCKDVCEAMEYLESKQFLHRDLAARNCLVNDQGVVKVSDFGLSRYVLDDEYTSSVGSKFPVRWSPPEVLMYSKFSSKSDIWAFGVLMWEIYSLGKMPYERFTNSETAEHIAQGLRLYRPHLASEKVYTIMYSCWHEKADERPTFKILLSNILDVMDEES
In general terms: ADP-Glo turns the ADP formed in a reaction into a luminescent signal.

Assay [9] has as its target T2, Tyrosine-protein kinase JAK3 (Homo sapiens, UniProt P52333).
T2 sequence (P52333 whole entry): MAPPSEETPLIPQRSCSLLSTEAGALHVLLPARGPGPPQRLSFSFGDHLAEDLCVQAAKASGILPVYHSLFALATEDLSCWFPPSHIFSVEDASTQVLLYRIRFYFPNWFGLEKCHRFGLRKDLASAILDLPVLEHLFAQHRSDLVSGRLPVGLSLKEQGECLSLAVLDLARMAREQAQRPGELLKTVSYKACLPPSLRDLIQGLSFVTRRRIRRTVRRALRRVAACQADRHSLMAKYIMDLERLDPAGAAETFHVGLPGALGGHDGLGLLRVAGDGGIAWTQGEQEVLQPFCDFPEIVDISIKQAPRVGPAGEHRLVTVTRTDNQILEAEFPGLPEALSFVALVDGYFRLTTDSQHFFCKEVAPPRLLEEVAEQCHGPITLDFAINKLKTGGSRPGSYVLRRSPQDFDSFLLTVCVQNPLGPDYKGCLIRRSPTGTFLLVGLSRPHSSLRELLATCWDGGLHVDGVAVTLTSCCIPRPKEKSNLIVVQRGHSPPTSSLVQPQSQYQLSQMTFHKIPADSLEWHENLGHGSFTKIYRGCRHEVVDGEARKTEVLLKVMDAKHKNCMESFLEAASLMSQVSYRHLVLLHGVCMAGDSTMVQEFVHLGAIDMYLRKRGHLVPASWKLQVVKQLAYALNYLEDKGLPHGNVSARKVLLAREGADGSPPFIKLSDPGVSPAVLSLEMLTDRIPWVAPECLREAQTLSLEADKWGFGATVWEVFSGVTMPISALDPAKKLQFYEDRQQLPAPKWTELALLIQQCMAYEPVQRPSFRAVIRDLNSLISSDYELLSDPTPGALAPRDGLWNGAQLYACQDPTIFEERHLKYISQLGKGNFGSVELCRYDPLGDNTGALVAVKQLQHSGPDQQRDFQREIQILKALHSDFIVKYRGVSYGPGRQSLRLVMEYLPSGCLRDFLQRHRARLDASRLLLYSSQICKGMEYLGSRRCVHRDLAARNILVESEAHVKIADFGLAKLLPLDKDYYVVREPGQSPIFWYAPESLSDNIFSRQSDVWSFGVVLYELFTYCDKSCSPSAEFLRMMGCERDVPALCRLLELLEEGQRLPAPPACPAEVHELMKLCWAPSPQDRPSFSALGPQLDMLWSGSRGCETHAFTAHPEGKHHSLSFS
The experiment in a line: Inhibition of recombinant human N-terminal GST-tagged JAK3 (781 to end residues) expressed in baculovirus infected Sf9 cells using poly (Glu,Tyr) 4:1 as substrate incubated for 60 mins in presence of ATP by ADP-Glo kinase assay. In a few lines:
as §2

Assay [10] deals with T2, Tyrosine-protein kinase JAK3. Nature of the assay: Inhibition of JAK3 (unknown origin).
Assay [11] concerns the target Epidermal growth factor receptor (Homo sapiens, UniProt P00533). The experiment in a line: Inhibition of EGFR (unknown origin).
Assay [12] deals with T1, Tyrosine-protein kinase BTK. Nature of the assay: Inhibition of BTK (unknown origin).

Chain of Epidermal growth factor receptor (P00533 whole entry): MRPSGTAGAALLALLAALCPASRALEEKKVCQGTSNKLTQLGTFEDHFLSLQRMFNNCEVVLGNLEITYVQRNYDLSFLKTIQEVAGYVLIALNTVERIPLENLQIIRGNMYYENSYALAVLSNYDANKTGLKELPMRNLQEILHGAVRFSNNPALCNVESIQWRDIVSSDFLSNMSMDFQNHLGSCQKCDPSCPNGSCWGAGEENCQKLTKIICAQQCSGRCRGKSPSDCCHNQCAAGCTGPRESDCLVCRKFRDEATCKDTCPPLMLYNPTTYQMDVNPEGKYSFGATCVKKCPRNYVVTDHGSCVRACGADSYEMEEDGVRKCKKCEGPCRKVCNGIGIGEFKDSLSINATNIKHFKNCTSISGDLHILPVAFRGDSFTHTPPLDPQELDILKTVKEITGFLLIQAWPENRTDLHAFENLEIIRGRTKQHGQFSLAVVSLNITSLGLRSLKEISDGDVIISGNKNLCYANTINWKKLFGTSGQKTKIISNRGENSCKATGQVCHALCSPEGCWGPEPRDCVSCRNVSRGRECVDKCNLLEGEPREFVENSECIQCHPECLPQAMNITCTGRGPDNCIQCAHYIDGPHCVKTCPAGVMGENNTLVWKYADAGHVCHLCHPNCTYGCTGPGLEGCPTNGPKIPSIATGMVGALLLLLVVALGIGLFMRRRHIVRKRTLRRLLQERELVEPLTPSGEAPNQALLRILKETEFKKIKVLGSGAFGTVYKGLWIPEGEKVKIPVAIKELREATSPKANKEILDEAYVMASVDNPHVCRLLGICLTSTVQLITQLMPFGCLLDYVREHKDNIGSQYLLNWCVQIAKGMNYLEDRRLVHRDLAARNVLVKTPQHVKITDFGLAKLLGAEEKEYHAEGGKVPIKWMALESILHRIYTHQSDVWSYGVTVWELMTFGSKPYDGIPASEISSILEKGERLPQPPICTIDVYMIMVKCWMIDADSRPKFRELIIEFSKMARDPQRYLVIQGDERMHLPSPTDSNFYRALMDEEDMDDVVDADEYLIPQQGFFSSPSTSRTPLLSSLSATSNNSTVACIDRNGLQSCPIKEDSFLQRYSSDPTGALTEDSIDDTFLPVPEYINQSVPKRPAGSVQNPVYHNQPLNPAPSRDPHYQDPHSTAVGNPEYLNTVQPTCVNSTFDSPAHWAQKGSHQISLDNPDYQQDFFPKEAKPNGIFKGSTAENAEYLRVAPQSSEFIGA

On to `Cc1ccc(=O)n(-c2ccccc2)c1`, for which the result in the assay with Mus musculus [1], with Mus musculus [2], with Mus musculus [3], in the assay with Mus musculus [4], in the assay on Mus musculus [5] and in the assay with Mus musculus [6] was Active.
As usually defined, the IC50 is the concentration at which inhibition is half-maximal. On to `C=CC(=O)Nc1cccc(Nc2nc(Nc3ccc(CN4CCOCC4)cc3)nc3ccsc23)c1`, for which the IC50 in assay [7] was 8.27 µM; in [8], > 0.1 µM; in [9], 0.0594 µM.
As for `C=CC(=O)Nc1cccc(Oc2nc(Nc3ccc(OCCN4CCOCC4)cc3)nc3ccsc23)c1`, the IC50 in [7] was 23.3 µM; in [8], > 0.1 µM; in [9], 0.0908 µM.
As to `C=CC(=O)Nc1cccc(Nc2nc(Nc3ccc(NC(=O)CN4CCOCC4)cc3)ncc2Cl)c1`, the concentration for half-maximal inhibition (IC50) in [10], in assay [11] and in [12] was < 0.01 µM each time.
Turning to `C=CC(=O)Nc1cccc(Oc2nc(Nc3ccc(CN4CCOCC4)cc3)nc3ccsc23)c1`, the half-maximal inhibitory concentration (IC50) is 12.8 µM in assay [7], > 0.1 µM in [8] and 0.0853 µM in [9].
